Compounds with a hit are over-represented: about 2.2% of the library has one in this group of screens.
SUMO HTRF inh: inhibitors of human SUMOylation (UBC9) | HTRF SUMOylation assay, SAE1/SAE2 + UBC9, in vitro | AID 2006 | inhibition, % at 35 µM | 290,000 tested, 0.36% active | P63279; in the data active means inhibition above about 50%, passing the limit was not always enough
Rin1-Abl PPI inh: human Rin1-Abl interaction inhibition; TR-FRET Rin1/Abl binding, biochemical; inhibition, % at 7.35 µM; 360,000 tested, 0.4% active; AID 588664; in the data active means inhibition above about 5%, passing the limit was not always enough
GSTO1 inh: counter-screen for RBBP9 inhibitors: inhibitors of human GSTO1 | P78417 | recombinant GSTO1, activity-based probe fluorescence polarization | inhibition, % at 5.96 µM | 300,000 tested, 1.1% active | AID 1974;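 active means inhibition above the campaign mean inhibition plus 3 SD, cut at about 35% in these data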;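 further: 0% = GSTO1-1 with DMSO and 100% = wells lacking GSTO1-1 enzyme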
Apaf1 inhib: blocks human Apaf-1 apoptosome activity; inhibition, % at 20 µM; AID 489030; O14727; 330,000 tested, 0.71% active; reconstituted apoptosome caspase-3 activity, DEVD-Rh110 fluorescence; active means inhibition of at least 40% at 20 µM;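 further: plate controls were DMSO wells for no effect and DEVD-CHO caspase inhibitor wells for full effect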
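Material: cell-free apoptosome with Apaf-1, procaspase-3 and caspase-9; Buffer or medium: Hepes pH 7.5 with detergent and BSA; Reagent: cytochrome c trigger plus (Z-DEVD)2-Rh110 caspase-3 substrate; Times: compound with Apaf-1, dATP, procaspase-3 30 min, then 50 min reaction, room temperature; Technique: Rh110 fluorescence intensity.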
PAD4 inh: inhibitors of human PAD4. inhibition, % at 6.36 µM. recombinant PAD4, RCA probe fluorescence polarization. Q9UM07. 330,000 tested, 0.41% active;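 active means percent inhibition above a cutoff equal to the mean of all tested compounds plus 3 SD, cut at about 15% in these data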;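 further: 0% = PAD4 with RCA probe and DMSO and 100% = probe without PAD4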
UBC13 polyUb: human UBC13 polyubiquitination inhibition; P61088; UBC13 polyubiquitin chain formation, TR-FRET; inhibition, % at 20 µM; 330,000 tested, 0.47% active; in the data active means inhibition above about 45%, passing the limit was not always enough
PAD4 FP conf: PAD4 (human) inhibition, confirmed | shares compounds with PAD4 inh | recombinant PAD4, RCA probe fluorescence polarization | inhibition, % at 6.36 µM | 1,200 tested, 28% active;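 active means mean inhibition across replicates above the hit cutoff set by the earlier primary screen, cut at about 15% in these data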;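 further: inhibitors block active-site labeling by the probe so polarization falls; 0% = PAD4 with probe and DMSO and 100% = probe without PAD4 enzyme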
* = called active by the depositor; . = not tested or not shown.

SMILES | SUMO HTRF inh | Rin1-Abl PPI inh | GSTO1 inh | Apaf1 inhib | PAD4 inh | UBC13 polyUb | PAD4 FP conf
CCC(Sc1nc(C)cc(C)n1)C(=O)NC1=NN=C(c2ccc(C)cc2)CS1 (centres undefined) | -50 | 3 | -11 | 13 | 66* | -5 | 55*
CCc1c(C)nc(N)c(C#N)c1-c1ccccc1 | 7 | 3 | 12 | 2 | 1 | 7 | .
COc1ccc(C(=O)N2CCNC(=O)C2CC(=O)Nc2cc(Cl)ccc2OC)cc1 (centres undefined) | 14 | 0 | 5 | 2 | -2 | 5 | .
Cc1ccc(S(=O)(=O)NCC(=O)OCC(=O)NCc2ccc3c(c2)OCO3)cc1 | . | 0 | . | 2 | . | 0 | .
CC1(C(=O)O)CCCN(C(=O)c2ccc3c(c2)C(C)(C)CCC3(C)C)C1 (centres undefined) | . | -2 | . | . | . | . | .
COc1ccc(CCNC(=O)c2c[nH]c3ccc(F)cc3c2=O)cc1OC | 4 | -7 | 4 | -1 | 83* | 7 | 3
CCN(CC)C(=O)CSc1nnc(-c2ccccc2)c(-c2ccccc2)n1 | 4 | -2 | -1 | 8 | 15* | -2 | 7
COc1ccc(N(C)S(=O)(=O)c2cccc(C(=O)OCC(=O)N3CC(C)CC(C)C3)c2)cc1 (centres undefined) | . | 1 | . | 12 | 17* | 7 | 3
CC(C)CNc1nnnc2c1sc1nc(N3CCOCC3)c3c(c12)CC(C)(C)SC3 | 9 | -1 | -6 | 21 | 27* | -9 | 12
Nc1ccc(Oc2ccc([N+](=O)[O-])cc2[N+](=O)[O-])cc1 | -5 | 4 | 11 | -5 | 1 | -10 | .
O=C(C[C@H]1C[C@H](C(=O)N2CCCCC2)[C@@]2(CCc3ccccc3)c3[nH]c4ccc(Cl)cc4c3CCN2C1=O)NCCc1ccccn1 | . | 2 | . | 34 | -1 | . | .
Cc1nnc(SC(=O)N2c3ccccc3Sc3ccccc32)s1 | -8 | -6 | -26 | 15 | 34* | 5 | 6
Cc1ccc(-c2cc(C(F)F)n3ncc(C(=O)Nc4c(C)nn(Cc5c(Cl)cccc5Cl)c4C)c3n2)cc1 | 28 | 0 | 1 | 17 | -2 | -22 | .
CCn1c(CSc2nnc(-c3ccncc3)n2CCOC)nc2cc(C(=O)O)ccc21 | 16 | 0 | 20 | -5 | 48* | -9 | 58*
C=CC[C@@H](Cc1ccc(F)cc1)C(=O)OC[C@H]1CCCN1C(=O)[C@H](CC=C)CC(=O)N[C@H](CO)Cc1ccccc1 | . | 1 | . | 31 | -9 | -1 | .
COc1cc(-c2nc3c4ccccc4nc(=S)n3[nH]2)cc(OC)c1OC | 6 | -1 | -2 | -19 | 16* | 41 | 25*
CC1(C)OCC(CNC(=O)c2[nH]c(C(F)(F)F)nc2-c2ccccc2)O1 (centres undefined) | . | 3 | . | . | . | . | .
COc1cc(/C=C/C(=O)OCC(=O)N(C)Cc2ccccc2)cc(OC)c1OC | . | 2 | . | 5 | 26* | 2 | -5
CC(=O)Nc1ccc(Nc2c3c4c(cccc4n(C)c2=O)C(=O)c2ccccc2-3)cc1 | -4 | -6 | 9 | 2 | 19* | -218 | 23*
Cc1ccc(NC(=O)CSc2nncc3ccccc23)cc1 | 9 | 3 | 7 | -2 | 16* | 16 | 10
COc1ccc(C(=O)Nc2ccc3nc(C)sc3c2)cc1S(=O)(=O)N1CCOCC1 | . | 1 | . | . | . | . | .
NC(=O)c1ccc(-n2nnnc2SCC(=O)Nc2ccccc2-c2ccccc2)cc1 | 14 | 1 | 7 | -1 | 16* | 1 | 5
CCCCN(C(=O)CCSc1ccc(F)cc1)c1c(N)n(Cc2ccccc2)c(=O)[nH]c1=O | . | 1 | 4 | 7 | 1 | 2 | .
CCC(C)(C)NC(=O)C(c1ccc(F)cc1)N(Cc1ccco1)C(=O)c1snc(C(N)=O)c1N (centres undefined) | -15 | -3 | 7 | 1 | 16* | 22 | 3
COc1ccc(-n2[nH]c3c(cnc4ccccc43)c2=O)cc1 | . | -4 | . | . | . | . | .
SMILES | SUMO HTRF inh | Rin1-Abl PPI inh | GSTO1 inh | Apaf1 inhib | PAD4 inh | UBC13 polyUb | PAD4 FP conf
CS(=O)(=O)c1cccc(C(=O)NCc2ccccc2)c1 | 33 | -3 | 0 | -9 | 35* | -3 | 5
Cc1ccc(CN2CCN(Cc3cc4ccccc4o3)CC2CCO)cc1 (centres undefined) | 13 | -3 | 11 | 7 | -7 | -8 | .
CC1CCC(N(C)C(=O)CN2C(=O)NC(c3ccccc3)(c3ccccc3)C2=O)CC1 (centres undefined) | . | -2 | . | . | . | . | .
Cc1c(NC(=O)C(C)OC(=O)c2cc(-c3cccc4ccccc34)nc3ccccc23)c(=O)n(-c2ccccc2)n1C (centres undefined) | 13 | -3 | 8 | 27 | 19* | -11 | 4
CC(=O)Nc1ccc(SCC(=O)c2ccc(Br)s2)cc1 | 2 | -7 | 12 | 4 | 35* | 4 | 12
C/C(=C\C(=O)c1ccc(F)cc1)Nc1ccc(N2CCOCC2)cc1 | -1 | -3 | 8 | 20 | 39* | -2 | 7
CC(=O)N(c1ccccc1)C1CCCC1 | 5 | -1 | 0 | -2 | 1 | -6 | .
CCc1nnc(N/N=C/c2ccc(O)c(OC)c2)n1N | 9 | 0 | 20 | -11 | 38* | -12 | 2
CCOC(=O)C1(C)CCN1C(=O)COc1ccc(C(C)(C)C)cc1 (centres undefined) | . | 2 | . | . | . | . | .
c1cc(CNc2ccc(N3CCOCC3)cc2)ccn1 | 6 | 0 | 18 | -8 | 25* | 1 | 4
CCc1ccc(NC(=O)Cn2c(=O)n(CCC(=O)NC3CCN(Cc4ccccc4)CC3)c(=O)c3ccccc32)cc1 | 19 | -2 | 1 | -5 | 3 | 16 | .
COC1CC(=O)C2OC(c3ccccc3)OCC2O1 (centres undefined) | . | 4 | . | . | . | . | .
COc1ccc(N2CCN(S(=O)(=O)CCNC(=O)c3ccc(Br)o3)CC2)cc1 | 0 | 0 | 5 | -4 | 1 | -8 | .
O=C(O)c1ccccc1NS(=O)(=O)c1cccc(-n2sc3ccccc3c2=O)c1 | 15 | -2 | -95 | 27 | 43* | 8 | 33*
Fc1cccc(NC(=S)Nc2cccnc2)c1 | -3 | 6 | -5 | -6 | -1 | 1 | .
Cc1ccc(O)c(CP(=O)(c2ccccc2)c2ccccc2)c1 | -2 | 0 | 9 | -8 | -4 | -5 | .
Nc1ccc(OC(=O)Nc2ccc(O)cc2)cc1 | 38 | -1 | 59* | 16 | 73* | -5 | -11
Nn1c(-c2cccc(O)c2)nnc1-c1cccc(O)c1 | . | 1 | . | . | . | . | .
CCN(CC)c1nc(N)nc(NS(=O)(=O)c2ccc(Cl)cc2)n1 | 14 | -3 | 7 | 1 | 27* | 5 | 4
COc1ccc(-n2c(=S)[nH]c3cc(C(=O)NCc4ccco4)ccc3c2=O)c(OC)c1 | 12 | 0 | 5 | 15 | -3 | -1 | .
CC(Sc1nnc(Cc2ccccc2)o1)C(=O)NC1(C#N)CCCCC1 (centres undefined) | . | 4 | . | -3 | -1 | 13 | .
Cc1nc2ccc(C(=O)NCCCN3CCCC3=O)cn2c1N(C)C(=O)CCc1ccccc1 | . | 2 | . | . | . | . | .
CCOC(=O)CN(C(=O)COc1nc(-c2ccccc2)cc(C)c1C#N)c1ccccc1C | -3 | -1 | -1 | 8 | 20* | 7 | -8

From PubChem
